{"source": "paper PMC4714678", "about": "(Cancer Science, 2015)", "key": {"[1]": {"system": "cancer cells (BGC‐823, PG and HT‐29)", "assay": "Fluorescence visualization for entry of peptides", "assay_type": "cell-based, human", "conditions": "BGC‐823, PG and HT‐29 cells, 25 μg/mL FITC‐conjugated peptide, 3 h, fixed, DAPI", "in_short": "(§1)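 Test peptide FITC-conjugated, or FITC-TAT cell-penetrating peptide, each at 25 μg/mL, applied for 3 h. HUVEC were isolated in-house. BGC-823, PG and HT-29 were grown in RPMI-1640 with 10% FBS at 37°C in 5% CO2. Cells were then fixed in 4% paraformaldehyde, permeabilized with 0.1% NP-40 in PBS, nuclei stained with DAPI (5 ng/mL), washed three times in PBS, and imaged by confocal microscopy.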"}, "HUVEC": {"system": "HUVEC", "assay": "Fluorescence visualization for entry of peptides", "assay_type": "cell-based, human", "conditions": "25 μg/mL FITC‐conjugated peptide, 3 h, fixed, DAPI", "in_short": "as §1"}, "[2]": {"conditions": "previous studies; cited from earlier work"}, "[3]": {"assay": "Pre‐clinical toxicology study", "assay_type": "in vivo, mouse, rat and monkey"}, "[4]": {"system": "subintestinal vein vessels (SIV) of zebrafish", "assay": "Transgenic zebrafish embryo angiogenesis assay", "assay_type": "in vivo", "conditions": "doses of the angiogenesis test"}}, "note": "No end group written: not given here."}
{"compound": "N=C(N)NCCC[C@H](NC(=O)CNC(=S)Nc1ccc2c(c1)C(=O)OC21c2ccc(O)cc2Oc2cc(O)ccc21)C(=O)N[C@@H](CCCCN)C(=O)N[C@@H](CCCCN)C(=O)N[C@@H](CCCNC(=N)N)C(=O)N[C@@H](CCCNC(=N)N)C(=O)N[C@@H](CCC(N)=O)C(=O)N[C@@H](CCCNC(=N)N)C(=O)N[C@@H](CCCNC(=N)N)C(=O)N[C@@H](CCCNC(=N)N)C(=O)NCC(=O)N[C@@H](Cc1ccc(O)cc1)C(=O)O", "note": "[FITC‐labeled TAT peptide]", "values": [{"measurement": "entry into cells (confocal fluorescence)", "setting": "[1]", "result": "entered"}, {"measurement": "entry into cells (confocal fluorescence)", "setting": "HUVEC", "result": "entered"}]}
{"compound": "ADSGEGDFLAEGGGVR [FpA]", "values": [{"measurement": "anti‐angiogenesis activity of synthetic peptide", "setting": "[2]", "result": "inactive"}]}
{"compound": "ADSGEGDFLAEGGGVRGPRVVERH [alphastatin]", "values": [{"measurement": "anti‐angiogenesis activity of synthetic peptide", "setting": "[2]", "result": "showed anti‐angiogenesis activity"}]}
{"compound": "DSGEGDFLAEGGGVR [fibrinostatin]", "values": [{"measurement": "side effects in toxicology study", "setting": "[3]; pre‐clinical animal models, GLP standards, data not shown", "result": "no observable side effects"}, {"measurement": "margin of safety", "setting": "[3]; single‐dose acute toxicity testing and repeated‐dose chronic toxicity study in the mouse, rat and monkey", "result": "wide margin of safety"}, {"measurement": "toxicity to zebrafish", "setting": "[4]", "result": "no tocixity"}]}
